Laboratory results published in ChEMBL document CHEMBL3259704, “Second generation steroidal 4-aminoquinolines are potent, dual-target inhibitors of the botulinum neurotoxin serotype A metalloprotease and P. falciparum malaria” (J Med Chem, 2014).

Columns and labels:
Plasmodium falciparum [1] = experiment: Antimalarial activity against CQ, MFQ-resistant Plasmodium falciparum TM91C235 clone Southeast asian isolate assessed as inhibition of parasite proliferation by MSF assay; type: functional, organism-based
Method in brief: (§1)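 SYBR Green I fluorescence (MSF) microtiter drug-sensitivity assay: malarial DNA content is the measure of in vitro parasite proliferation. Resistance index is the IC90 ratio of the resistant strain to D6.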

Plasmodium falciparum [2] = experiment: Antimalarial activity against CQ, MFQ-susceptible Plasmodium falciparum D6 clone Sierra 1/UNC isolate assessed as inhibition of parasite proliferation by MSF assay; type: functional, organism-based; method in brief: as §1
[3] = Selectivity index, ratio of IC50 for human HepG2 cells to IC50 for CQ, MFQ-susceptible Plasmodium falciparum D6 clone Sierra 1/UNC isolate; type: toxicity, cell-based; settings: read-out: Ratio IC50
[4] = Selectivity index, ratio of IC50 for human HepG2 cells to IC50 for CQ, MFQ-resistant Plasmodium falciparum TM91C235 clone Southeast asian isolate; type: toxicity, cell-based; settings: read-out: Ratio IC50
Plasmodium falciparum [5] = experiment: Resistance index, ratio of IC90 for CQ, MFQ-resistant Plasmodium falciparum TM91C235 clone Southeast asian isolate to IC90 for CQ, MFQ-susceptible Plasmodium falciparum D6 clone Sierra 1/UNC isolate; type: functional; method in brief: as §1
Liver microsome = experiment: Half life in human liver microsomes; type: ADME; settings: microsomes
[6] = molecular target: Botulinum neurotoxin type A (Clostridium botulinum, UniProt P0DPI0); experiment: Inhibition of Clostridium botulinum recombinant BoNT/A light chain using N-terminal acetylated, C-terminal aminated SNAP-25 (187-203) as substrate by reverse-phase HPLC analysis
Method in brief: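 Same HPLC LC cleavage assay (pH 7.3 HEPES/Tween, BSA, excess Zn, 37 °C). […] Ki comes from velocity versus substrate at several inhibitor levels, globally fit to a competitive model.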

[7] = (§2) Half life in mouse liver microsomes; type: ADME; settings: liver microsomes
[8] = Selectivity index, ratio of IC50 for human HepG2 cells to IC50 for CQ-resistant, MFQ-susceptible Plasmodium falciparum W2 clone Indochina 1 isolate; type: toxicity, cell-based; settings: read-out: Ratio IC50
Plasmodium falciparum [9] = experiment: Antimalarial activity against CQ-resistant, MFQ-susceptible Plasmodium falciparum W2 clone Indochina 1 isolate assessed as inhibition of parasite proliferation by MSF assay; type: functional, organism-based; method in brief: as §1
[10] = molecular target: Botulinum neurotoxin type A (Clostridium botulinum) (UniProt P0DPI0); experiment: Inhibition of Clostridium botulinum recombinant BoNT/A light chain using N-terminal acetylated, C-terminal aminated SNAP-25 (187-203) as substrate at 20 uM by reverse-phase HPLC analysis
Method in brief: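 Recombinant BoNT/A LC with SNAP-25 187–203 peptide substrate in 40 mM HEPES–0.05% Tween, pH 7.3, with 0.5 mg/mL BSA and 50 μM excess Zn, at 37 °C. Quenched with TFA; reverse-phase HPLC product/substrate peak areas give percent inhibition, run in duplicate.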

HepG2 = experiment: Cytotoxicity against human HepG2 cells assessed as cell viability after 48 hrs by MTT assay; type: cell-based; settings: HepG2, 48 h
Plasmodium falciparum [11] = experiment: Resistance index, ratio of IC90 for CQ-resistant, MFQ-susceptible Plasmodium falciparum W2 clone Indochina 1 isolate to IC90 for CQ, MFQ-susceptible Plasmodium falciparum D6 clone Sierra 1/UNC isolate; type: functional; method in brief: as §1
Liver = experiment: as §2; type: ADME; settings: microsomes
PBMC = experiment: Cytotoxicity against human PBMC assessed as inhibition of cell survival after 72 hrs; type: cell-based
Method in brief: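 PBMC from heparinized healthy-donor blood (Histopaque) in RPMI-1640 with 10% FCS and PHA stimulation, 200 000 cells/well, with compounds in DMSO, 72 h at 37 °C, 6% CO2.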

Sequence of Botulinum neurotoxin type A (P0DPI0 2-448 limits assumed): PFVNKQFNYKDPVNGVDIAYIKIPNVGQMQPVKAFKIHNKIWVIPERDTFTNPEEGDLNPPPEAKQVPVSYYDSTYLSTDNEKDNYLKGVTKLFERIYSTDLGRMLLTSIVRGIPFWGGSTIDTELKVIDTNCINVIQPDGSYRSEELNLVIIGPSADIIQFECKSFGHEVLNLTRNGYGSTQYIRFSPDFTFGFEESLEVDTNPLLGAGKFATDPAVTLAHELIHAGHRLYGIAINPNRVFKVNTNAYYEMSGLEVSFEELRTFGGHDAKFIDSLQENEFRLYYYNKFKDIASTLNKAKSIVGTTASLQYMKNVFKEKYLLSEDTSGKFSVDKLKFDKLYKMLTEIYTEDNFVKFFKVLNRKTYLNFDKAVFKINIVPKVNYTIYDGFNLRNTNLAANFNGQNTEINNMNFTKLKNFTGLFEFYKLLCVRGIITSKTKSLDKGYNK
Sequence of Botulinum neurotoxin type A (Clostridium botulinum) (P0DPI0 2-448 limits assumed): as above

| SMILES | IC50 (Plasmodium falciparum [1]) | IC90 (Plasmodium falciparum [1]) | IC50 (Plasmodium falciparum [2]) | IC90 (Plasmodium falciparum [2]) | selectivity ratio [3] | selectivity ratio [4] | Ratio (Plasmodium falciparum [5]) | t1/2 (Liver microsome) | IC50 [6] | half-life [7] | selectivity ratio [8] | IC50 (Plasmodium falciparum [9]) | IC90 (Plasmodium falciparum [9]) | inhibition [10] | IC50 (HepG2) | Ratio (Plasmodium falciparum [11]) | t1/2 (Liver) | IC50 (PBMC) | Ki [6] |
| --- | --- | --- | --- | --- | --- | --- | --- | --- | --- | --- | --- | --- | --- | --- | --- | --- | --- | --- | --- |
| CC(=O)O[C@H]1C[C@H]2[C@@H]([C@H](OC(C)=O)C[C@@H]3C[C@H](NS(C)(=O)=O)CC[C@@]32C)[C@@H]2CC[C@H]([C@H](C)CCCN(C)CCCNc3ccnc4cc(Cl)ccc34)[C@@]12C | 20.3 nM | 28.6 nM | 31.7 nM | 55.9 nM | 89 | 139 | 0.51 | 11 min | 8210 nM | 60 min | 93 | 30.5 nM | 54.7 nM | 55.6% | 2830 nM | 0.98 |  |  |  |
| CC(=O)O[C@H]1C[C@H]2[C@@H]([C@H](OC(C)=O)C[C@@H]3C[C@H](NS(C)(=O)=O)CC[C@@]32C)[C@@H]2CC[C@H]([C@H](C)CCCNCCCNc3ccnc4cc(Cl)ccc34)[C@@]12C | 30.3 nM | 56.2 nM | 37.5 nM | 74.7 nM | 119 | 147 | 0.75 | 11 min | 3250 nM |  | 130 | 34.4 nM | 96.4 nM | 72.9% | 4460 nM | 1.29 | 47 min |  |  |
| CC(=O)O[C@H]1C[C@H]2[C@@H]([C@H](OC(C)=O)C[C@@H]3C[C@H](N(C)C)CC[C@@]32C)[C@@H]2CC[C@H]([C@H](C)CCCN(C)CCNc3ccnc4cc(Cl)ccc34)[C@@]12C | 2.9 nM | 3.32 nM | 2.35 nM | 2.63 nM | 3920 | 3180 | 1.26 | 27 min | 2270 nM | 60 min | 6820 | 1.35 nM | 1.35 nM | 85.5% | 9210 nM | 0.51 |  | 2520 nM |  |
| CC(=O)O[C@H]1C[C@H]2[C@@H]([C@H](OC(C)=O)C[C@@H]3C[C@H](N(C)C)CC[C@@]32C)[C@@H]2CC[C@H]([C@H](C)CCCNCCCNc3ccnc4cc(Cl)ccc34)[C@@]12C | 88.7 nM | 165 nM | 101 nM | 139 nM | 137 | 156 | 1.19 |  | 1340 nM |  | 382 | 36.1 nM | 81.1 nM | 92.6% | 13800 nM | 0.58 |  | 7840 nM |  |
| CC(=O)O[C@@H]1CC[C@@]2(C)[C@@H](C1)C[C@@H](OC(C)=O)[C@@H]1[C@@H]2C[C@H](OC(C)=O)[C@]2(C)[C@@H]([C@H](C)CCCN(C)CCNc3ccnc4cc(Cl)ccc34)CC[C@@H]12 | 23 nM | 32.9 nM | 7.47 nM | 19.1 nM | 242 | 79 | 1.73 |  |  |  | 98 | 18.6 nM | 38.6 nM | 33.3% | 1810 nM | 2.03 |  |  | 34500 nM |
| CC(=O)N[C@@H]1CC[C@@]2(C)[C@@H](C1)C[C@@H](OC(C)=O)[C@@H]1[C@@H]2C[C@H](OC(C)=O)[C@]2(C)[C@@H]([C@H](C)CCCNCCCNc3ccnc4cc(Cl)ccc34)CC[C@@H]12 | 28.1 nM | 39.9 nM | 12.8 nM | 36.5 nM | 114 | 51 | 1.09 |  | 4920 nM |  | 55 | 26.4 nM | 35.8 nM | 77.3% | 1450 nM | 0.98 |  |  |  |
| CC(=O)O[C@@H]1CC[C@@]2(C)[C@@H](C1)C[C@@H](OC(C)=O)[C@@H]1[C@@H]2C[C@H](OC(C)=O)[C@]2(C)[C@@H]([C@H](C)CCCNCCCNc3ccnc4cc(Cl)ccc34)CC[C@@H]12 | 14.5 nM | 31.9 nM | 9.72 nM | 13.8 nM | 101 | 67 | 2.31 |  | 2280 nM |  | 104 | 9.42 nM | 19 nM | 81.4% | 980 nM | 1.38 |  |  | 5670 nM |
| CC(=O)O[C@H]1C[C@H]2[C@@H]([C@H](OC(C)=O)C[C@@H]3C[C@H](N)CC[C@@]32C)[C@@H]2CC[C@H]([C@H](C)CCCNCCCNc3ccnc4cc(Cl)ccc34)[C@@]12C | 243 nM | 347 nM | 138 nM | 234 nM | 75 | 43 | 1.49 |  | 1040 nM |  | 54 | 195 nM | 282 nM | 84.8% | 10400 nM | 1.21 |  |  | 3450 nM |
| CC(=O)O[C@H]1C[C@H]2[C@@H]([C@H](OC(C)=O)C[C@@H]3C[C@H](NC(=O)OC(C)(C)C)CC[C@@]32C)[C@@H]2CC[C@H]([C@H](C)CCCNCCNc3ccnc4cc(Cl)ccc34)[C@@]12C | 27.6 nM | 51.9 nM | 24.1 nM | 29.5 nM | 531 | 464 | 1.76 |  | 4900 nM |  | 1740 | 7.34 nM | 12.3 nM | 67.4% | 12800 nM | 0.42 |  |  |  |
| CC(=O)O[C@@H]1CC[C@@]2(C)[C@@H](C1)C[C@@H](OC(C)=O)[C@@H]1[C@@H]2C[C@H](OC(C)=O)[C@]2(C)[C@@H]([C@H](C)CCCN(C)CCCNc3ccnc4cc(Cl)ccc34)CC[C@@H]12 | 22.3 nM | 47.3 nM | 6.91 nM | 10.5 nM | 229 | 71 | 4.52 |  | 4480 nM |  | 134 | 11.8 nM | 16.9 nM | 61.1% | 1580 nM | 1.61 |  |  | 7690 nM |
| CC(=O)O[C@H]1C[C@H]2[C@@H]([C@H](OC(C)=O)C[C@@H]3C[C@H](NS(C)(=O)=O)CC[C@@]32C)[C@@H]2CC[C@H]([C@H](C)CCCN(C)CCNc3ccnc4cc(Cl)ccc34)[C@@]12C | 6.59 nM | 12.6 nM | 5.35 nM | 10.2 nM | 2710 | 2200 | 1.24 | 14 min | 25000 nM |  | 1190 | 12.1 nM | 16.8 nM | 33.8% | 14500 nM | 1.65 | 47 min |  |  |
| CC(=O)O[C@H]1C[C@H]2[C@@H]([C@H](OC(C)=O)C[C@@H]3C[C@H](O)CC[C@@]32C)[C@@H]2CC[C@H]([C@H](C)CCCNCCCNc3ccnc4cc(Cl)ccc34)[C@@]12C | 11.9 nM | 30.3 nM | 9.3 nM | 16.5 nM | 115 | 90 | 1.84 | 8 min | 5180 nM | 60 min | 84 | 12.8 nM | 18.8 nM | 69.9% | 1070 nM | 1.14 |  |  |  |
| CC(=O)O[C@H]1C[C@H]2[C@@H]([C@H](OC(C)=O)C[C@@H]3C[C@H](NC(=O)OC(C)(C)C)CC[C@@]32C)[C@@H]2CC[C@H]([C@H](C)CCCN(C)CCNc3ccnc4cc(Cl)ccc34)[C@@]12C | 16.3 nM | 22.6 nM | 8.93 nM | 10.9 nM | 264 | 144 | 2.07 |  | 6780 nM |  | 293 | 8.05 nM | 11.7 nM | 30% | 2360 nM | 1.07 |  |  |  |
